Laboratory results: ChEMBL document CHEMBL3244186, “Synthesis and evaluation of the thiosemicarbazone, dithiocarbazonate, and 2'-pyrazinylhydrazone of pyrazinecarboxaldehyde as agents for the treatment of iron overload” (J Med Chem, 1979)

Columns and labels:
Mus musculus [1] = experiment: Iron chelating activity in iron-overloaded BDF1 mouse assessed as daily urinary iron level at 80 mg/kg, ip treated from day 8 to 13 after erythrocyte suspension injection on day 1, 3 and 5 by atomic absorption spectroscopic analysis; type: functional, Urine; conditions: route intraperitoneal
Mus musculus [2] = experiment: Iron chelating activity in iron-overloaded BDF1 mouse assessed as iron level in spleen at 80 mg/kg, ip treated from day 8 to 13 after erythrocyte suspension injection on day 1, 3 and 5 by atomic absorption spectroscopic analysis; type: functional; conditions: route intraperitoneal
Method in brief: (§1)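 Iron-loaded male BDF1 mice (10 per group) given ip drug in EtOH/Tween 80/saline vehicle daily on days 8-13. On day 15, under Et2O, mice were exsanguinated. Organs were washed, frozen, thawed, weighed and homogenized in 0.014 M NaCl made with iron-free water; supernatant iron was measured by AAS, as μg/mouse. Mean ± SD; t test versus iron-loaded vehicle control.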

Mus musculus [3] = experiment: Iron chelating activity in iron-overloaded BDF1 mouse assessed as iron level in heart at 40 mg/kg, ip treated from day 8 to 13 after erythrocyte suspension injection on day 1, 3 and 5 by atomic absorption spectroscopic analysis; type: functional; conditions: route intraperitoneal; method in brief: as §1
Mus musculus [4] = experiment: Iron chelating activity in iron-overloaded BDF1 mouse assessed as iron level in lung at 40 mg/kg, ip treated from day 8 to 13 after erythrocyte suspension injection on day 1, 3 and 5 by atomic absorption spectroscopic analysis; type: functional; conditions: route intraperitoneal; method in brief: as §1
Mus musculus [5] = experiment: Iron chelating activity in iron-overloaded BDF1 mouse assessed as iron level in heart at 80 mg/kg, ip treated from day 8 to 13 after erythrocyte suspension injection on day 1, 3 and 5 by atomic absorption spectroscopic analysis; type: functional; conditions: route intraperitoneal; method in brief: as §1
Mus musculus [6] = experiment: Iron chelating activity in iron-overloaded BDF1 mouse assessed as iron level in liver at 40 mg/kg, ip treated from day 8 to 13 after erythrocyte suspension injection on day 1, 3 and 5 by atomic absorption spectroscopic analysis; type: functional; conditions: route intraperitoneal; method in brief: as §1
Mus musculus [7] = experiment: Iron chelating activity in iron-overloaded BDF1 mouse assessed as iron level in spleen at 40 mg/kg, ip treated from day 8 to 13 after erythrocyte suspension injection on day 1, 3 and 5 by atomic absorption spectroscopic analysis; type: functional; conditions: route intraperitoneal; method in brief: as §1
[8] = Iron chelating activity assessed as removal of [59]-Fe from [59]-Fe-labeled transferrin at 1 mM measured per hr by spectrometric analysis; type: physicochemical; conditions: 1000 µM
Method in brief: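 About 10^6 cpm of 59Fe-labeled transferrin in 1.0 mL of 0.1 M Hepes (pH 7.00), inside a dialysis sack, dialyzed at room temperature against 25.0 mL of 1.00 mM ligand in the same buffer. Dialysate aliquots of 1.00 mL taken at intervals were gamma-counted (800-1400 keV window). Initial release rates were derived from these counts.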

[9] = Iron chelating activity assessed as removal of iron from ferritin after 20 hrs by atomic absorption spectrophotometric analysis; type: physicochemical
Method in brief: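 Ferritin holding 1.34 mg total Fe was dialyzed at room temperature against 25.0 mL of 1.00 mM ligand solution. Iron in the dialysate was measured by atomic absorption spectroscopy at 20 h.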

Mus musculus [10] = experiment: Iron chelating activity in iron-overloaded BDF1 mouse assessed as transferrin saturation at 80 mg/kg, ip treated from day 8 to 13 after erythrocyte suspension injection on day 1, 3 and 5 relative to control; type: functional; conditions: route intraperitoneal
Method in brief: (§2)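 Iron-loaded male BDF1 mice (10 per group) received ip drug daily on days 8-13, with non-loaded and iron-loaded vehicle-treated control groups. On day 15, blood collected by cardiac puncture under Et2O was pooled per group. Percent transferrin saturation was measured with a standard hematologic kit.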

Mus musculus [11] = experiment: Iron chelating activity in iron-overloaded BDF1 mouse assessed as transferrin saturation at 40 mg/kg, ip treated from day 8 to 13 after erythrocyte suspension injection on day 1, 3 and 5 relative to control; type: functional; conditions: route intraperitoneal; method in brief: as §2
Mus musculus [12] = experiment: Iron chelating activity in iron-overloaded BDF1 mouse assessed as iron level in lung at 80 mg/kg, ip treated from day 8 to 13 after erythrocyte suspension injection on day 1, 3 and 5 by atomic absorption spectroscopic analysis; type: functional; conditions: route intraperitoneal; method in brief: as §1
[13] = Binding affinity to FeSO4 assessed as stability constant at pH 7.4 after 1 hr; type: physicochemical; conditions: pH 7.4, 1 h
Method in brief: (§3)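 Continuous-variation (Job) method: iron and ligand solutions diluted after 1 h to 10.00 mL with 50 mM barbital buffer (pH 7.4), all containing 0.100 M KNO3. Visible absorbance at λmax was read at several times to confirm equilibrium. Absorbance was plotted against metal/(metal + ligand) to give the stoichiometry and minimum stability constant.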

[14] = Binding affinity to Fe(NO3)3 assessed as stability constant at pH 7.4 after 1 hr; conditions: pH 7.4, 1 h
Mus musculus [15] = experiment: Iron chelating activity in iron-overloaded BDF1 mouse assessed as daily urinary iron level at 40 mg/kg, ip treated from day 8 to 13 after erythrocyte suspension injection on day 1, 3 and 5 by atomic absorption spectroscopic analysis; type: functional, Urine; conditions: route intraperitoneal
Mus musculus [16] = experiment: Iron chelating activity in iron-overloaded BDF1 mouse assessed as iron level in liver at 80 mg/kg, ip treated from day 8 to 13 after erythrocyte suspension injection on day 1, 3 and 5 by atomic absorption spectroscopic analysis; type: functional; conditions: route intraperitoneal; method in brief: as §1
Mus musculus [17] = experiment: Iron chelating activity in iron-overloaded BDF1 mouse assessed as transferrin saturation at 50 mg/kg, ip treated from day 8 to 13 after erythrocyte suspension injection on day 1, 3 and 5 relative to control; type: functional; conditions: route intraperitoneal; method in brief: as §2
Mus musculus [18] = experiment: Iron chelating activity in iron-overloaded BDF1 mouse assessed as transferrin saturation at 100 mg/kg, ip treated from day 8 to 13 after erythrocyte suspension injection on day 1, 3 and 5 relative to control; type: functional; conditions: route intraperitoneal; method in brief: as §2
Mus musculus [19] = experiment: Iron chelating activity in iron-overloaded BDF1 mouse assessed as iron level in spleen at 100 mg/kg, ip treated from day 8 to 13 after erythrocyte suspension injection on day 1, 3 and 5 by atomic absorption spectroscopic analysis; type: functional; conditions: route intraperitoneal; method in brief: as §1
Mus musculus [20] = experiment: Iron chelating activity in iron-overloaded BDF1 mouse assessed as iron level in lung at 100 mg/kg, ip treated from day 8 to 13 after erythrocyte suspension injection on day 1, 3 and 5 by atomic absorption spectroscopic analysis; type: functional; conditions: route intraperitoneal; method in brief: as §1
Mus musculus [21] = experiment: Iron chelating activity in iron-overloaded BDF1 mouse assessed as iron level in spleen at 50 mg/kg, ip treated from day 8 to 13 after erythrocyte suspension injection on day 1, 3 and 5 by atomic absorption spectroscopic analysis; type: functional; conditions: route intraperitoneal; method in brief: as §1
Mus musculus [22] = experiment: Iron chelating activity in iron-overloaded BDF1 mouse assessed as iron level in heart at 50 mg/kg, ip treated from day 8 to 13 after erythrocyte suspension injection on day 1, 3 and 5 by atomic absorption spectroscopic analysis; type: functional; conditions: route intraperitoneal; method in brief: as §1
Mus musculus [23] = experiment: Iron chelating activity in iron-overloaded BDF1 mouse assessed as daily urinary iron level at 50 mg/kg, ip treated from day 8 to 13 after erythrocyte suspension injection on day 1, 3 and 5 by atomic absorption spectroscopic analysis; type: functional, Urine; conditions: route intraperitoneal
Mus musculus [24] = experiment: Iron chelating activity in iron-overloaded BDF1 mouse assessed as iron level in heart at 100 mg/kg, ip treated from day 8 to 13 after erythrocyte suspension injection on day 1, 3 and 5 by atomic absorption spectroscopic analysis; type: functional; conditions: route intraperitoneal; method in brief: as §1
Mus musculus [25] = experiment: Iron chelating activity in iron-overloaded BDF1 mouse assessed as iron level in lung at 50 mg/kg, ip treated from day 8 to 13 after erythrocyte suspension injection on day 1, 3 and 5 by atomic absorption spectroscopic analysis; type: functional; conditions: route intraperitoneal; method in brief: as §1
[26] = Binding affinity to Fe(NO3)3 assessed as stability constant at pH 7.4 after 1 hr; type: physicochemical; conditions: pH 7.4, 1 h; method in brief: as §3
Mus musculus [27] = experiment: Iron chelating activity in iron-overloaded BDF1 mouse assessed as iron level in liver at 100 mg/kg, ip treated from day 8 to 13 after erythrocyte suspension injection on day 1, 3 and 5 by atomic absorption spectroscopic analysis; type: functional; conditions: route intraperitoneal; method in brief: as §1
Mus musculus [28] = experiment: Iron chelating activity in iron-overloaded BDF1 mouse assessed as iron level in liver at 50 mg/kg, ip treated from day 8 to 13 after erythrocyte suspension injection on day 1, 3 and 5 by atomic absorption spectroscopic analysis; type: functional; conditions: route intraperitoneal; method in brief: as §1
Mus musculus [29] = experiment: Iron chelating activity in iron-overloaded BDF1 mouse assessed as daily urinary iron level at 100 mg/kg, ip treated from day 8 to 13 after erythrocyte suspension injection on day 1, 3 and 5 by atomic absorption spectroscopic analysis; type: functional, Urine; conditions: route intraperitoneal
Mus musculus [30] = experiment: Iron chelating activity in iron-overloaded BDF1 mouse assessed as iron level in spleen at 125 mg/kg, ip treated from day 8 to 13 after erythrocyte suspension injection on day 1, 3 and 5 by atomic absorption spectroscopic analysis; type: functional; conditions: route intraperitoneal; method in brief: as §1
Mus musculus [31] = experiment: Iron chelating activity in iron-overloaded BDF1 mouse assessed as iron level in lung at 125 mg/kg, ip treated from day 8 to 13 after erythrocyte suspension injection on day 1, 3 and 5 by atomic absorption spectroscopic analysis; type: functional; conditions: route intraperitoneal; method in brief: as §1
Mus musculus [32] = experiment: Iron chelating activity in iron-overloaded BDF1 mouse assessed as iron level in liver at 125 mg/kg, ip treated from day 8 to 13 after erythrocyte suspension injection on day 1, 3 and 5 by atomic absorption spectroscopic analysis; type: functional; conditions: route intraperitoneal; method in brief: as §1
[33] = Binding affinity to Fe(NO3)3 assessed as stability constant; type: physicochemical
Method in brief: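 Minimum stability constant and stoichiometry were found by continuous variation (Job plot). Metal and ligand solutions stood 1 h and were then diluted with 50 mM barbital buffer (pH 7.4) containing 0.100 M KNO3. Visible absorbance at λmax was read at several times to confirm equilibrium. Absorbance was plotted against metal/(metal + ligand).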

Mus musculus [34] = experiment: Iron chelating activity in iron-overloaded BDF1 mouse assessed as transferrin saturation at 125 mg/kg, ip treated from day 8 to 13 after erythrocyte suspension injection on day 1, 3 and 5 relative to control; type: functional; conditions: route intraperitoneal; method in brief: as §2
Mus musculus [35] = experiment: Iron chelating activity in iron-overloaded BDF1 mouse assessed as daily urinary iron level at 125 mg/kg, ip treated from day 8 to 13 after erythrocyte suspension injection on day 1, 3 and 5 by atomic absorption spectroscopic analysis; type: functional, Urine; conditions: route intraperitoneal
Mus musculus [36] = experiment: Iron chelating activity in iron-overloaded BDF1 mouse assessed as iron level in heart at 125 mg/kg, ip treated from day 8 to 13 after erythrocyte suspension injection on day 1, 3 and 5 by atomic absorption spectroscopic analysis; type: functional; conditions: route intraperitoneal; method in brief: as §1

NC(=S)N/N=C/c1cnccn1
Activity (Mus musculus [1]): 1.1 µg
Activity (Mus musculus [2]): 14.6 µg
Activity (Mus musculus [3]): 9.2 µg
Activity (Mus musculus [4]): 15.4 µg
Activity (Mus musculus [5]): 9.4 µg
Activity (Mus musculus [6]): 171 µg
Activity (Mus musculus [7]): 16.7 µg
Activity [8]: 0.3%
Activity [9]: 1.4 µM
Activity (Mus musculus [10]): 44%
Activity (Mus musculus [11]): 58%
Activity (Mus musculus [12]): 16.1 µg
Activity [13]: > 17
Activity [14]: > 25
Activity (Mus musculus [15]): 1.1 µg
Activity (Mus musculus [16]): 156 µg

C(=N\Nc1cnccn1)/c1cnccn1
Activity (Mus musculus [17]): 44%
Activity (Mus musculus [18]): 38%
Activity (Mus musculus [19]): 14.9 µg
Activity (Mus musculus [20]): 12.8 µg
Activity (Mus musculus [21]): 16.4 µg
Activity (Mus musculus [22]): 7.4 µg
Activity [8]: 0.1%
Activity [9]: < 1 µM
Activity (Mus musculus [23]): 3.4 µg
Activity (Mus musculus [24]): 7.6 µg
Activity (Mus musculus [25]): 14.6 µg
Activity [26]: > 27
Activity (Mus musculus [27]): 164 µg
Activity [13]: 16.4
Activity (Mus musculus [28]): 174 µg
Activity (Mus musculus [29]): 4.9 µg

CC(=O)N(O)CCCCCNC(=O)CCC(=O)N(O)CCCCCNC(=O)CCC(=O)N(O)CCCCCN [DEFEROXAMINE]
Activity (Mus musculus [30]): 19.2 µg
Activity (Mus musculus [31]): 16.4 µg
Activity (Mus musculus [32]): 132 µg
Activity [33]: 30.6
Activity [8]: 1%
Activity [9]: 25.2 µM
Activity (Mus musculus [34]): 75%
Activity (Mus musculus [35]): 3 µg
Activity (Mus musculus [36]): 9.4 µg
